Screen size: about 330,000 compounds; about 300 (0.091%) were called active.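 How the source made its calls: active means percent activation above the screen-wide mean plus 3 SD (cut at about 25% in these data); inactive means the rest.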 For the sample, actives were picked, then their nearest neighbours and some compounds at random.
Target: Caspase-7 (Homo sapiens) (UniProt P55210)
Assay: procaspase-7 activators, primary screen, counter-screen for procaspase-3 activator project, biochemical, absorbance, HTS, human (AID 463210)
Details: recombinant procaspase-7, Ac-DEVD-pNA absorbance 405 nm; at 8.5 µM; active compounds read high; D23A/D198A/D206A triple mutant, cannot self-cleave; scale: DMSO 0, 5 µM enzyme 100
In short: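 Assay system – Uncleavable procaspase-7 mutant enzyme · Quantity – 2 µM procaspase-7 mutant as dispensed · Times – 1 h preincubation, 2 h reaction · Dosing – single nominal 8.5 µM compound dose, 0.8% DMSO final · Buffer or medium – Zinc-free 50 mM HEPES buffer, pH 7.4, with NaCl and Triton X-100 · Detection – Epi-absorbance of released pNA at 405 nm, two timepoints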

Chain of Caspase-7 (Homo sapiens) (P55210 whole entry D23A/D198A/D206A): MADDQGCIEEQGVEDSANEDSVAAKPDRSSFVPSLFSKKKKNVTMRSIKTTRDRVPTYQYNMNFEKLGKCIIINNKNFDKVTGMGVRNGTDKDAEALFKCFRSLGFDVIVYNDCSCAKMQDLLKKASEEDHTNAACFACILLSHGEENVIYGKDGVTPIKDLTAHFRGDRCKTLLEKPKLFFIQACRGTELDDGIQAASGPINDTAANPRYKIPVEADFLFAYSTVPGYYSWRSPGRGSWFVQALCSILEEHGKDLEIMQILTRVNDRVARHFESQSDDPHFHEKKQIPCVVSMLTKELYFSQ

| SMILES | activation |
| --- | --- |
| Fc1ccc(N2N=C(c3cccs3)CC2c2ccco2)c(F)c1 (stereo not given) | 51% (active) |
| Cc1ccc(S(=O)(=O)NCCC(=O)OCC(=O)N(C)c2ccccc2)cc1 | 1.61% (inactive) |
| CCn1c2ccccc2c2cc(NC(=O)C/C(C)=N/NC(=O)c3ccccc3N)ccc21 | -4.21% (inactive) |
| CCOC(=O)C1(CCOC)CCN(Cc2cc3ccccc3s2)CC1 | 31.9% (active) |
| Cc1csc(/N=C/N(C)C)c1C#N | -2.59% (inactive) |
| O=C(CCn1nnc2ccccc2c1=O)N[C@@H](Cc1c[nH]c2ccccc12)C(=O)O | 9.07% (inactive) |
| COc1ccc(CNS(=O)(=O)c2cc(-c3cc(C)no3)ccc2C(C)C)cc1 | 7.17% (inactive) |
| Cc1coc2c1c(C)cc1oc(=O)c(CC(=O)NCC(=O)N[C@H](C(=O)O)C(C)C)c(C)c12 | -1.78% (inactive) |
| O=C1CCCCN1CCCC(=O)N1CCCC(Nc2ccc(F)cc2)C1 (stereo not given) | -11.7% (inactive) |
| COC(=O)c1cccnc1NC(=S)NC(C)C | 3.88% (inactive) |
| Cc1ccc(-c2csc(N3CCN(c4cc5c(cc4Cl)nc(-c4ccncc4)n5CCOCCO)CC3)n2)cc1 | 1.55% (inactive) |
| Cc1ccc(C)c(NS(=O)(=O)c2c(C)[nH]c(C)c2C(=O)N2CCCCC2)c1 | 4.13% (inactive) |
| C/C(=N/NC(=O)CSc1ccccn1)c1ccc([N+](=O)[O-])cc1 | 1.61% (inactive) |
| CSCCC(NS(=O)(=O)c1ccc(C)cc1)C(=O)NCCc1c[nH]c2ccccc12 (stereo not given) | -0.01% (inactive) |
| Cn1c(CCCOc2ccc(Cl)cc2Cl)n[nH]c1=S | -19.3% (inactive) |
| COc1ccc(Nc2ncnc3sc(C)cc23)cc1 | 4.02% (inactive) |
| CCOc1ccc2c(c1)c(=O)c(S(=O)(=O)c1ccc(C)cc1)cn2CC | -6.47% (inactive) |
| CON(C)S(=O)(=O)c1ccc2c(c1)NC(=O)C1CCCN21 (stereo not given) | -0.92% (inactive) |
| CCCCc1ccc(NS(=O)(=O)c2cccc(C(=O)N3CCCN(C)CC3)c2)cc1 | -3.56% (inactive) |
| CC(C)CN1CCNC(=O)C1CC(=O)N(C)CC1CCOCC1 (stereo not given) | -1.75% (inactive) |
| CCCCS(=O)c1snnc1C (stereo not given) | -3.16% (inactive) |
| COc1cc(OC)cc(C(=O)NC2CCN(C(=O)N3c4ccccc4Sc4ccccc43)CC2)c1 | 2.43% (inactive) |
| O=c1c2ccccc2ccc2ccc(P(=O)(O)O)cc12 | 4.72% (inactive) |

| SMILES | activation |
| --- | --- |
| CCCc1c(C(=O)N/N=C(\C)CCc2ccc(OC)cc2)nnn1-c1nonc1N | 2.5% (inactive) |
| Cc1ccc(S(=O)(=O)N2CCC(C(=O)N[C@@H](C)C(=O)NCc3ccco3)CC2)cc1 | -5.6% (inactive) |
| CCCCOC(=O)Cn1c(=O)n(CC(=O)OCCCC)c2cc(C)ccc21 | 26.8% (active) |
| CC(=O)Nc1ccc(NS(=O)(=O)c2cc(C)sc2C)cc1 | 4.24% (inactive) |
| CC(C(=O)NCC1CCCCC1)N(C)Cc1cccc(Cl)c1 (stereo not given) | -2.02% (inactive) |
| CCN(CCNC(=O)C1=C(C)C(=O)OC12CCC(C)CC2)c1ccccc1 (stereo not given) | -6.83% (inactive) |
| CCn1c(N)c(Br)c(=O)[nH]c1=O | 12.7% (inactive) |
| O=C(c1cccc(-n2cccc2)c1)N1CCN(S(=O)(=O)c2ccc(F)cc2)CC1 | 3.36% (inactive) |
| N#Cc1ccccc1CN1C(=O)S/C(=C/c2cccn2-c2cccc(C(=O)O)c2)C1=O | -18.8% (inactive) |
| COc1ccc(Nc2ncc(C(=O)N3CCN(c4ccccc4OC)CC3)c3ccccc23)cc1 | 49.2% (active) |
| COc1cccc(NC(=O)Cn2c3ccccc3c3nc4n(c(=O)c32)CCS4)c1 | 9.71% (inactive) |
| COc1ccc(CCNC2=C(Cl)C(=O)N(Cc3ccccc3)C2=O)cc1OC | -9.7% (inactive) |
| CCCn1c(C)cc(/C=C(\C#N)C(=O)OCC(=O)N(C)c2c(N)n(Cc3ccccc3)c(=O)[nH]c2=O)c1C | -1.74% (inactive) |
| CC(C)(C)c1ccc(/C=C2\Oc3c(ccc(O)c3CN3CCN(CCO)CC3)C2=O)cc1 | -5.14% (inactive) |
| CC(OC(=O)c1ccc2noc(-c3ccccc3)c2c1)C(N)=O (stereo not given) | -10.9% (inactive) |
| COc1ccc(Nc2ncnc3sc(-c4ccccc4)cc23)c(OC)c1 | 47.3% (active) |
| O=C(NCCc1ccco1)c1ccc(OCc2cn3ccccc3n2)cc1 | 15.8% (inactive) |
| NS(=O)(=O)c1ccc(CCNC(=O)COC(=O)COc2cccc(C(F)(F)F)c2)cc1 | -7.58% (inactive) |
| Cn1cnnc1SCc1nnc(-c2ccccc2Br)o1 | 2.67% (inactive) |
| CCOC(=O)C1(CCOc2ccccc2)CCN(Cc2cc(OC)cc(OC)c2)CC1 | -7.5% (inactive) |
| CC(C)C[C@@H](COc1ccccc1)N1CCN(CC(C)C)CCC1=O | -4.75% (inactive) |
| CCn1c(O)c2ccc(C(=O)N=NC(=O)c3cccnc3)cc2c1O | -2.1% (inactive) |
| CC(C(=O)NCCc1ccc(S(N)(=O)=O)cc1)N1C(=O)CC(C)(C)Sc2ccccc21 (stereo not given) | -4.12% (inactive) |

| SMILES | activation |
| --- | --- |
| COc1ccc(CNC(=O)COC(=O)CCS(=O)(=O)c2ccc(C)cc2)cc1OC | 6.34% (inactive) |
| COC(=O)c1ccc(NS(=O)(=O)c2cc3c4c(c2)C(C)C(=O)N4CCC3)cc1 (stereo not given) | 8.38% (inactive) |
| COc1ccc(C(CC(=O)N2CCN(c3ccccc3)CC2)c2c(O)cc(OC)cc2OC)cc1 (stereo not given) | 5.61% (inactive) |
| Cc1cc(Cl)c2oc(C(=O)N3CCC(O)(c4ccccc4)CC3)c(C)c2c1 | -0.4% (inactive) |
| Nc1c(-c2cccc(Cl)c2)cnn1-c1cccc([N+](=O)[O-])c1 | -13% (inactive) |
| O=C(Cc1ccccc1F)NC1CCSc2ccccc21 (stereo not given) | -1.51% (inactive) |
| CCOc1cc(C(=O)N2CCc3cc(OC)c(OC)cc3C2)ccc1OC(F)F | 10.5% (inactive) |
| COc1ccccc1CNC(=O)COC(=O)CNS(=O)(=O)c1ccc(NC(C)=O)cc1 | 7.44% (inactive) |
| Oc1ccc(-c2onc3ccc(Cl)cc23)cc1 | -16.8% (inactive) |
| Cc1nccn1CCC1CCCCN1C(=O)CCc1nnc(-c2ccsc2)o1 (stereo not given) | 0.42% (inactive) |
| O=[N+]([O-])c1cc(Cl)cc(/C=N/NC(=S)Nc2cc(S(=O)(=O)N3CCOCC3)ccc2Cl)c1O | -6.79% (inactive) |
| CCOC(=O)C1CCN(C(=O)COC(=O)C2CCN(S(=O)(=O)c3ccc4c(c3)OCCO4)CC2)CC1 | 2.16% (inactive) |
| CCOC(=O)C1(CCOC)CCN(Cc2ccc(C(=O)OC)cc2)CC1 | 1.4% (inactive) |
| O=C(COc1ccccc1Cl)N1N=C(c2cccs2)CC1c1ccco1 (stereo not given) | -20% (inactive) |
| Cc1ccc2c(CC(=O)NCc3cccs3)coc2c1 | -3.04% (inactive) |
| COc1ccc(N2CCN(C(=O)Cn3cnc4sc(C)c(S(=O)(=O)N5CCOCC5)c4c3=O)CC2)cc1 | 7.13% (inactive) |
| COc1ccc(CCNC(=O)CN2C(=O)COc3ccc(S(=O)(=O)N4CCCC4)cc32)cc1OC | -1.51% (inactive) |
| O=C1OCCN1C(=O)[C@H]1[C@H](c2ccc(Cl)cc2)C(c2cccc(Cl)c2)=NN1c1ccc(Br)cc1 | 10.5% (inactive) |
| COc1ccc(OCc2cc(C(=O)N3CCCC3)no2)c2ccccc12 | -1.07% (inactive) |
| CC1=C(N2CCN(c3ncccn3)CC2)CCC1=O | -1.68% (inactive) |
| COc1ccc(CN(C(=O)CSc2nnc(-c3ccc(OC)c(OC)c3)o2)c2ccc(F)cc2)cc1 | -3.3% (inactive) |
| Nc1ncnc(Nc2cccc(Cl)c2Cl)n1 | 1.33% (inactive) |
| COc1ccc(CSc2nc(N3CCOCC3)c3c(c2C#N)CC(C)(C)OC3)cc1 | -0.56% (inactive) |

| SMILES | activation |
| --- | --- |
| CCOC(=O)CN1C(=O)C(=O)c2cc(C)ccc21 | 3.45% (inactive) |
| CC(C)C1Nc2c(C(=O)O)cccc2C(Nc2ccccc2C(=O)O)C1(C)C (stereo not given) | -0.22% (inactive) |
| COc1ccc(OC)c(S(=O)(=O)Nc2cccc(-c3ccc4nncn4n3)c2)c1 | 5.81% (inactive) |
| CCOC(=O)[C@@H]1[C@H]2COc3cc(OC)ccc3[C@@H]2N2C(=O)N(c3cccc(C)c3)C(=O)[C@@]12C | -1.89% (inactive) |
| COC(=O)/C=C(\Oc1ccccc1)C1(O)CCCCC1 | 7.7% (inactive) |
| CC(NC(=O)COc1ccc(-c2ccccc2)cc1)C1CCCO1 (stereo not given) | -7.63% (inactive) |
| O=C1CN(C(=O)c2cc(F)cc(F)c2)c2ccccc2N1 | 2.59% (inactive) |
| O=C(c1cn(-c2ccccc2)nc1-c1cccnc1)N1CCN(S(=O)(=O)c2ccccc2F)CC1 | 11.3% (inactive) |
| CC(=O)Oc1ccc2c(C)c(CC(C)O)c(=O)oc2c1 (stereo not given) | 29.6% (active) |
| O=C(NCCN1CCOC1=O)C1CCC(=O)N(CCc2ccc(Cl)cc2)C1 (stereo not given) | -3.88% (inactive) |
| O=C(O)c1cc(S(=O)(=O)NC2CCCc3ccccc32)ccc1O (stereo not given) | -8.22% (inactive) |
| COc1ccccc1N1N=C(c2cccs2)CC1c1ccccc1 (stereo not given) | -22.6% (inactive) |
| C=CCN1CN(S(=O)(=O)c2ccc(OC)cc2)c2nc3ccccc3nc21 | 10.1% (inactive) |
| Cn1cc(S(=O)(=O)NC(c2ccccc2)c2ccccc2)c(=O)n(C)c1=O | 8.63% (inactive) |
| COC(=O)CC1=NN(c2nc(C)cc(C)n2)C(=O)C1 | 2.23% (inactive) |
| COc1ccc(C2(C)ON(c3ccccc3C(F)(F)F)C2=O)cc1 (stereo not given) | 2.15% (inactive) |
| COc1ccccc1N=Cc1c(O)c2ccccc2oc1=O | 50.8% (active) |
| Cc1ccccc1NC(=O)CSC1=NCCN1 | 9.38% (inactive) |
| CCC(CC)NC(=O)CSc1nnc(-c2c[nH]c3ccccc23)o1 | -2.98% (inactive) |
| O=C1OCCN1C(=O)[C@H]1[C@H](c2ccc(F)cc2)C(c2ccccc2)=NN1c1ccc(Br)cc1 | 28.9% (active) |
| CSCCC(NS(=O)(=O)c1ccc(C)cc1)C(=O)N1CCCC1 (stereo not given) | 0.13% (inactive) |
